Experimental findings from ChEMBL document CHEMBL4000240, “Escape from adamantane: Scaffold optimization of novel P2X7 antagonists featuring complex polycycles” (Bioorg Med Chem Lett, 2017) are described below.

For orientation: IC50 means the concentration that gives 50% inhibition. As a reminder, the inhibition is the change of the read-out against control, counted positive when it falls.

The target in one assay is T1, P2X purinoceptor 7 (Homo sapiens, UniProt Q99572).
T1 sequence (Q99572 whole entry): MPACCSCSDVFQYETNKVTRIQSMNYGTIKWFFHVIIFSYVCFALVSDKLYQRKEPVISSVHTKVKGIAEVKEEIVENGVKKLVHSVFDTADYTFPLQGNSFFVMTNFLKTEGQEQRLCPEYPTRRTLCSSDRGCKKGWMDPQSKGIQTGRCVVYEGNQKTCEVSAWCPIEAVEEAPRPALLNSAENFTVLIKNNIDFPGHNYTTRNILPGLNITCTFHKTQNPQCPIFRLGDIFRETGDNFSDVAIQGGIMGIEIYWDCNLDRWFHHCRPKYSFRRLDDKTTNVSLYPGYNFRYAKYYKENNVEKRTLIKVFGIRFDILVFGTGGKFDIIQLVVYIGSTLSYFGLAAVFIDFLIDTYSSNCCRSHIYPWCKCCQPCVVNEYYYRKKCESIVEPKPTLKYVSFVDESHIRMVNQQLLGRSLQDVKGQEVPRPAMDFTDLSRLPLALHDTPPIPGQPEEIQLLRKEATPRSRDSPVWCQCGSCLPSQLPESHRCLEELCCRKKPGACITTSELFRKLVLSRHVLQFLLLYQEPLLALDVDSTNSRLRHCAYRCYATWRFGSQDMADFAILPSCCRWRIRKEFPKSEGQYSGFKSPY
Put plainly: Antagonist activity at human P2X7 receptor expressed in HEK293 cells assessed as inhibition of BzATP-induced ethidium bromide uptake after 2 hrs by fluorescence assay. The assay is classed as cell-based. Summed up: (§1)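 HEK293 cells stably carrying hP2X7 (pcDNA3.1 plasmid, Lipofectamine transfection) grown in DMEM/10% FBS, 2 mM glutamine, antibiotics, 37 °C, 5% CO2. Cells at 2.5 x 10^6/mL in pH 7.4 HEPES buffer with sucrose or NaCl, given compound plus BzATP, 2 h at 37 °C. Ethidium read at ex 530/em 590 nm as % of BzATP-only uptake. IC50 by nonlinear regression, 3-6 experiments.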
Take `O=C(NNc1ccc(C(F)(F)F)cc1Cl)C12C3C=CC4C3C3C(C=CC31)C42`: the IC50 was determined as 1560 nM.

Regarding `CC12CC3CC1(C)CC3(C(=O)NNc1ccccc1Cl)C2`, the IC50 came to 18 nM.

On to `O=C(NNc1ccccc1Cl)C12C3C=CC4C3C3C(C=CC31)C42`, for which the IC50 was 96 nM.

Regarding `O=C(NNc1ccccc1Cl)C12C3CCC4C3C3C(CCC31)C42`, the half-inhibitory concentration (IC50) turned out to be 933 nM.

Regarding `CN([C@@H](Cc1ccc(OS(=O)(=O)c2cccc3cnccc23)cc1)C(=O)N1CCN(c2ccccc2)CC1)S(=O)(=O)c1cccc2cnccc12`, the IC50 was found to be 96 nM.

Consider `O=C(NNc1ccccc1C(F)(F)F)C12C3C=CC4C3C3C(C=CC31)C42`, for which the IC50 stood at 132 nM.

As to `O=C(NNc1ccccc1C(F)(F)F)C12C3CCC4C3C3C(CCC31)C42`, the IC50 was 366 nM.

The target of a further assay is T2, P2X purinoceptor 7 (Homo sapiens) (UniProt Q99572).
T2 sequence (whole entry): T1 sequence (Q99572 whole entry)
The assay is described as follows: Antagonist activity at human P2X7 receptor expressed in HEK293 cells assessed as inhibition of BzATP-induced ethidium bromide uptake at 10 uM after 2 hrs by fluorescence assay relative to control. It counts as cell-based. Summed up:
as §1
Consider `O=C1C2C3C=CC(C4CC34)C2C(=O)N1Nc1ccccc1Cl` (configuration not stated), for which the inhibition is below 20%.

On to `O=C1C2C3C=CC(C4CC34)C2C(=O)N1Nc1ccccc1F` (configuration not stated), for which the inhibition was below 20%.

Take `O=C1C2C3C=CC(C4CC34)C2C(=O)N1Nc1ccccc1` (configuration not stated): the inhibition was below 20%.

Regarding `O=C(NNc1ccc(C(F)(F)F)cc1)C12C3CCC4C3C3C(CCC31)C42`, the inhibition was below 20%.

With `O=C(NNc1ccc(C(F)(F)F)cc1)C12C3C=CC4C3C3C(C=CC31)C42`, the inhibition was below 20%.
